# KLK7 zymogen act = activators of human kallikrein-7 zymogen. P49862. purified proKLK7, EDANS-DABCYL substrate fluorescence; 100% is mature enzyme control, 0% vehicle. activation, % at 7 µM. 370,000 compounds, 0.9% hits;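 active means activation above the mean of all tested compounds plus 3 SD, computed per campaign excluding outliers beyond control limits, cut at about 13% in these data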
# Target sequence (P49862 whole entry, looked up): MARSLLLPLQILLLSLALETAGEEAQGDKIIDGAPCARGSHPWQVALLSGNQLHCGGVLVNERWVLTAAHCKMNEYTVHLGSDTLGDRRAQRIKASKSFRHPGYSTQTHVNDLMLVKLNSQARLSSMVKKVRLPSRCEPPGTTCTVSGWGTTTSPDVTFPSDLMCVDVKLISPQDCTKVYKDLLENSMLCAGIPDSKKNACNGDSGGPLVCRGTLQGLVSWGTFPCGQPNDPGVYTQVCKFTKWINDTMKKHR
# NR2E3 ag-1 = agonists of human nuclear receptor NR2E3. AID 2300. 320,000 compounds, 0.12% hits. inhibition of corepressor binding, % at 4.78 µM. Q9Y5X4. GST-NR2E3/biotin-RetCOR TR-FRET, 1536-well;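 active means percent inhibition above the cutoff of mean plus 3 SD of all tested compounds, set per screening campaign, cut at about 20% in these data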;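 further: 0% = DMSO wells and 100% = biotin wells as full block of FRET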
#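 Material: NR2E3–RetCOR corepressor complex / Amount: 1.35 nM GST-NR2E3 / Medium: Tris pH 7.5 / Compound: single nominal compound dose of 4.8 µM / Incubation: 5 h at 4 °C / Technique: TR-FRET, Eu(K)-anti-GST donor, streptavidin-D2 acceptor, ex 340, em 617/671 nm / Read-out basis: percent loss of FRET ratio relative to control wells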
# GASC-1 inh = inhibitors of human GASC-1 (JMJD2C) demethylase; AID 2099; GST-JMJD2C(1-420) H3K9me3 demethylation, DELFIA europium; inhibition, % at 2.35 µM; 330,000 compounds, 0.069% hits;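 active means more than half of a compound's replicate wells show inhibition beyond 50%, single wells judged on their own value; inconclusive means some, but no more than half, of replicates pass 50% inhibition; inactive means no replicate passes 50% inhibition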;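 further: signal counts dimethyl H3K9 product captured on neutravidin plate; 0% = median of DMSO wells and 100% = 0.3 times that DMSO median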
# Target sequence (Q9H3R0 1-420 limits assumed): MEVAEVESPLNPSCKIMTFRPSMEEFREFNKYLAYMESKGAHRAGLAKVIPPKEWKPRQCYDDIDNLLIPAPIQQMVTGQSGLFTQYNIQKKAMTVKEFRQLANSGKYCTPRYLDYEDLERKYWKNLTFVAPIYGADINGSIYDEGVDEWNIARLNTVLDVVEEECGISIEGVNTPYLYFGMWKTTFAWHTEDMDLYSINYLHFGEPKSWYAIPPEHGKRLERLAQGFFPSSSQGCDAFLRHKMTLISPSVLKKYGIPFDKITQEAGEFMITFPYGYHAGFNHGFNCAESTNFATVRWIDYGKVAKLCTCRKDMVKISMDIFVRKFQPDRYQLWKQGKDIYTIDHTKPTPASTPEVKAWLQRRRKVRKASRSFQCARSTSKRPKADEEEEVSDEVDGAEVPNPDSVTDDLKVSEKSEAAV
# ADAM10 inh = inhibits human ADAM10; inhibition, % at 7 µM; 370,000 compounds, 0.62% hits; AID 720582; O14672; recombinant ADAM10, EDANS/DABCYL FRET peptide cleavage, 3 h;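 active means inhibition above a per-campaign cutoff equal to the mean of compounds falling between control-based bounds plus 3 SD, cut at about 20% in these data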;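 further: 0% = DMSO wells while the 100% control is not disclosed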
# NR2E3 ag-2 = agonists of human NR2E3 nuclear receptor. Q9Y5X4. 360,000 compounds, 0.35% hits. CHO-S Gal4-NCOR/VP16-NR2E3 two-hybrid, luciferase. inhibition of corepressor binding, % at 3.98 µM;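 active means inhibition above the mean of all tested compounds plus 3 SD, cut at about 70% in these data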;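 further: 0% = DMSO with NR2E3 transfected cells and 100% = cells lacking NR2E3 construct; higher means lower luciferase signal from less NR2E3 corepressor binding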
# ADAM17 inh = inhibitors of human ADAM17. recombinant ADAM17, EDANS/DABCYL FRET peptide cleavage. 370,000 compounds, 0.83% hits. P78536. AID 720648. inhibition, % at 6.95 µM;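 active means inhibition above the mean of compounds lying between control limits plus 3 SD, set per campaign, cut at about 8.5% in these data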;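 further: 0% = DMSO-only wells as the low control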
# proKLK7 act conf = confirmation of human kallikrein-7 zymogen activators; shares compounds with KLK7 zymogen act; purified proKLK7, EDANS-DABCYL substrate fluorescence; scaled: vehicle 0, mature enzyme 100; activation, % at 7 µM; 3,200 compounds, 68% hits; AID 686949;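 active means activation, as change over the incubation, above the mean of all tested compounds plus 3 SD, cut at about 13% in these data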
# EDANS-DABCYL int = counter-screen for kallikrein-7 activators: EDANS-DABCYL optical interference | activation, % at 7 µM | EDANS-DABCYL substrate fluorescence interference, no enzyme, 4 h; solvent 0%, active enzyme control 100% | 3,200 compounds, 80% hits | shares compounds with KLK7 zymogen act;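 active means activation above the all-compound mean plus 3 SD, ignoring values outside control-based bounds, cut at about 4.8% in these data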;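 further: value is the 4 h activation minus the activation read at time zero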
# EDANS interf = optically interferes with EDANS-DABCYL fluorescence, kallikrein-7 activator counter-screen; EDANS-DABCYL peptide fluorescence interference, no enzyme; shares compounds with KLK7 zymogen act; AID 720493; EC50, µM; 250 compounds, 20% hits;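 active means compounds that raise the fluorescence signal in this interference counterscreen, with EC50 at or below 10 µM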;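 further: intact quenched peptide substrate alone read at 355 nm excitation and 520 nm emission; signal is fluorescence gain from T0 to T4 after four hours at room temperature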
# * marks the source's active call; other numbers are inactive results; i = inactive; ? = inconclusive; · = no result shown. Shown are actives, neighbours in structure and some others; about 2.5% of the full set was active somewhere.
SMILES,KLK7 zymogen act,NR2E3 ag-1,GASC-1 inh,ADAM10 inh,NR2E3 ag-2,ADAM17 inh,proKLK7 act conf,EDANS-DABCYL int,others
CCN(CC)C(=O)[C@H]1C[C@H](CC(=O)NCc2ccc(OC)c(OC)c2)C(=O)N2CCc3c([nH]c4cc(-c5ccco5)ccc34)[C@]12C,141*,·,·,i,-9,-171,68*,76*,
CCN1CCN(c2cc3c(nn2)Oc2ccccc2N3C)CC1,61*,0,-5,i,-37,-390,70*,67*,
Cc1ccc(NC(=O)CN(C)C(=O)C(C)OC(=O)c2ccccc2NCCO)cc1 (stereo unspecified),21*,6,2,i,2,i,-2,-1,
Cc1cccn2c(=O)c3cc(C(=O)NCc4cccnc4)c(=N)n(C(C)C)c3nc12,134*,-2,-4,i,-1,i,51*,67*,
Cc1oc2c(CN3CCCC3)c(O)ccc2c(=O)c1Oc1ccccc1Br,83*,2,2,i,-29,i,56*,76*,
Cc1ccc(S(=O)(=O)NCC(=O)OCC(=O)Nc2cccc(S(=O)(=O)N3CCOCC3)c2)cc1,-1,·,6,-2,20,6,·,·,
CCOc1ccc(/C=N/NC(=O)Cc2csc(Nc3cccc(C(F)(F)F)c3)n2)cc1,0,3,-1,12,9,3,·,·,
Cc1ccc(S(=O)(=O)N(C)C[C@H]2Oc3ncc(-c4ccccc4)cc3C(=O)N([C@@H](C)CO)C[C@@H]2C)cc1,-1,·,·,3,-11,1,·,·,
COc1ccc(C2CC(c3ccncc3)=NN2c2ccc(S(N)(=O)=O)cc2)cc1 (stereo unspecified),91*,·,·,i,-115,i,-94,8.8*,
CCN(CC)C(=O)[C@H]1C[C@H](CC(=O)NCCCOC)C(=O)N2CCc3c([nH]c4cc(-c5ccco5)ccc34)[C@]12C,164*,·,·,-375,3,-102,166*,206*,
C[C@@H]1C(c2ccccc2)=NN(c2ccc(Br)cc2)[C@H]1C(=O)N1CCOC1=O,57*,·,·,-353,-51,-92,-159,-147,
CCc1c(C)c2ccc(O)c(CN3CCCC3)c2oc1=O,38*,·,0,i,-8,i,59*,63*,
CC(C)[C@H](NC(=O)c1ccccc1F)C(=O)NC1CCCCCCC1,0,·,0,-10,1,-1,·,·,
CC(C)N(C(=O)[C@H]1CC(CC(=O)NCc2ccco2)C(=O)N2CCc3c([nH]c4ccccc34)[C@]12C)C(C)C (stereo partly specified),1,·,-6,-4,-8,-2,·,·,
COc1cc(C2N(C)C(=O)c3ccccc3N2C)ccc1O (stereo unspecified),46*,3,7,i,-14,i,43*,42*,
COc1cc(/C=N/NC(=O)c2cc(-c3ccccc3)nc3ccccc23)ccc1O,-1,1,-20,8,0,1,·,·,
N#CC1=C(N)C(C#N)(C#N)[C@H](c2ccoc2)[C@H]2CN(Cc3ccccc3)CC=C12,13*,0,7,-227,-5,-72,2,3,
COc1ccc(OC)c(N(CC(=O)N2CCC(C)CC2)S(=O)(=O)c2ccc(OC)c(OC)c2)c1,0,1,-1,2,-16,-2,·,·,
Cc1cccc(C2NC(=O)c3ccccc3N2)c1 (stereo unspecified),0,·,·,-23,-125,-10,·,·,
CC(C)[C@H]1Cn2nncc2Cn2c3ccccc3c(=O)n21,0,·,·,-130,·,-37,·,·,
c1ccc(OC2CCN(c3ncnc4sccc34)CC2)cc1,·,·,·,2,·,-1,·,·,
CC(=O)CC[C@@H]1CC[C@]2(CCCN(C(=O)c3ccccc3)C2)O1,0,·,·,0,·,0,·,·,
CCCCc1cc(=O)oc2cc(C)cc(OCC(=O)N3CCC(C(=O)O)CC3)c12,17*,0,-4,i,7,-211,25*,18*,EDANS interf=>70
Cc1ccc(NC(=O)COC(=O)[C@H](C)N2C(=O)C3CC=CCC3C2=O)cc1S(=O)(=O)N(C)C (stereo partly specified),0,-3,1,7,6,1,·,·,
CC(=O)Nc1cc(-c2ccccc2N(C)C)cn2c(-c3ccc(S(C)(=O)=O)cc3)cnc12,13*,·,·,-122,-1,-29,10,11*,
SMILES,KLK7 zymogen act,NR2E3 ag-1,GASC-1 inh,ADAM10 inh,NR2E3 ag-2,ADAM17 inh,proKLK7 act conf,EDANS-DABCYL int,others
Cc1cnc(-c2nnc(N(C)C(=O)C3CCOC3)s2)cn1 (stereo unspecified),31*,1,27,-122,-54,-40,43*,46*,
Cc1cc(=O)oc2c(CN(C)Cc3ccccc3)c(O)ccc12,75*,1,2,i,3,i,72*,78*,
CN(C(=O)C1CCCO1)c1nnc(-c2ccccn2)s1 (stereo unspecified),98*,-1,-6,i,-30,-143,94*,95*,
c1ccc2c(-c3cnc4cccnn34)cncc2c1,25*,·,·,i,7,-199,20*,21*,
CC(=O)N1CCCN(S(=O)(=O)c2ccc3c(c2)oc(=O)n3C)CC1,0,·,·,-2,·,1,·,·,
CC(=O)OCC(=O)c1ccc2ccn(C(C)=O)c2c1,18*,0,-8,-388,7,-122,32*,32*,
CCc1nc2ccccc2c(C(=O)OCC(=O)NC(=O)c2cccn2C)c1C,0,2,-1,-3,-6,-1,·,·,

# From PubChem
